Key:
[1] = target: T1, 5-hydroxytryptamine receptor 1A (Rattus norvegicus, UniProt P19327); assay: Antagonist activity against rat hippocampal tissue 5-hydroxytryptamine 1A receptor; assay type: functional, tissue-based, Hippocampus
T1 sequence (P19327 whole entry): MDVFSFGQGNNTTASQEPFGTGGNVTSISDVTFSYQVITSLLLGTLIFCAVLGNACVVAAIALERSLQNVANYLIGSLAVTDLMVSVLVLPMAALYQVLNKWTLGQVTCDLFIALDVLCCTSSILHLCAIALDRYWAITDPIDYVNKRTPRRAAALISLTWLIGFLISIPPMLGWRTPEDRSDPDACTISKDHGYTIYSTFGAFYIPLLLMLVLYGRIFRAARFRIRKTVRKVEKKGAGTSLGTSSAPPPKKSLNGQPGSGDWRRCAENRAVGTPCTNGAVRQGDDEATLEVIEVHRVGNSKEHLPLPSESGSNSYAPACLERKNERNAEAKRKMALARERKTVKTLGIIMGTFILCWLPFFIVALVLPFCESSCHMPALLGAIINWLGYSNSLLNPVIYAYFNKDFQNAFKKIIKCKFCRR

[2] = target: D(2) dopamine receptor (Rattus norvegicus) (UniProt P61169); assay: Inhibitory activity against rat limbic tissue Dopamine receptor D2 at 1 uM concentration; assay type: tissue-based; conditions: Limbic system
[3] = target: Serotonin 2 (5-HT2) receptor (Rattus norvegicus, UniProt P30994+P08909+P14842); assay: Inhibitory activity against rat cortical 5-hydroxytryptamine 2 receptor; assay type: protein assay
In short: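 Cortical membranes from male Sprague–Dawley rats, incubated 15 min at 37 °C in 50 mM Tris pH 7.6 with 1.0 nM [3H]ketanserin and a range of drug concentrations. Nonspecific binding defined with 100 μM methysergide. Run by filtration and counting.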

[4] = target: T2, 5-hydroxytryptamine receptor 1A (Rattus norvegicus) (UniProt P19327); assay: Inhibitory activity against 5-hydroxytryptamine 1A receptor of rat hippocampal tissue at 0.1 uM; conditions: Hippocampus
T2 sequence (whole entry): T1 sequence (P19327 whole entry)

[5] = tested on: Rattus norvegicus; assay: Induction of serotonin syndrome against male Sprague-Dawley CD rats following ip administration of the compound; assay type: functional
In short: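 Male Sprague–Dawley CD rats (150–250 g), group-housed and acclimated 1 week, given compound or vehicle ip, 8 per group. Forepaw treading, head weaving, tremor, hindlimb abduction, flat body posture and Straub tail each rated 0–3 (maximum 18) over the first 15 min. ED50 by nonlinear regression with inverse prediction.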

[6] = tested on: Rattus norvegicus; assay: Antagonistic activity against quipazine induced head shakes against male Sprague-Dawley CD rats following ip administration of the compound; assay type: functional
In short: (§1)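 Male Sprague–Dawley CD rats (200–300 g), 8 per treatment, given compound or vehicle ip 30 min before quipazine 2.5 mg/kg ip or DOI 1.0 mg/kg ip. Rhythmic radial head shakes counted for 30 min after agonist. ED50 by nonlinear regression with inverse prediction.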

[7] = target: T1, 5-hydroxytryptamine receptor 1A; assay: Inhibitory activity against 5-hydroxytryptamine 1A receptor of rat hippocampal tissue; assay type: tissue-based, Hippocampus
In short: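 Rat hippocampal membranes from male Sprague–Dawley rats (150–250 g), preincubated 10 min at 37 °C to remove endogenous 5-HT. Used at 0.4–0.6 mg protein with 1.5–1.8 nM [3H]8-OH-DPAT and a range of drug concentrations, 10 min at 37 °C, in 50 mM Tris pH 7.7 with 0.1% ascorbate, 10 μM pargyline and 4 mM CaCl2. Nonspecific binding defined with 1 μM 5-HT. Filtration, scintillation counting. Ki from duplicate assays, 95% CI.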

[8] = tested on: Rattus norvegicus; assay: Antagonistic activity against […] induced serotonin syndrome against male Sprague-Dawley CD rats following ip administration of the compound; assay type: functional
In short: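 Rats were dosed ip with compound or vehicle (male Sprague–Dawley CD, 150–250 g, 8 per group), then challenged with 8-OH-DPAT 3 mg/kg ip. The six serotonin-syndrome behaviours were each rated 0–3 for a further 15 min. ED50 by nonlinear regression with inverse prediction.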

[9] = target: D(2) dopamine receptor (Rattus norvegicus, UniProt P61169); assay: Inhibitory activity against rat limbic tissue Dopamine receptor D2; assay type: tissue-based, Limbic system
In short: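 Rat limbic membranes, handled as in the 5-HT2 assay: 15 min at 37 °C, 50 mM Tris pH 7.6, drug concentration range. 30 nM ketanserin in all tubes to block 5-HT2 sites. Nonspecific binding defined with 10 μM sulpiride. Filtration and counting.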

[10] = tested on: Rattus norvegicus; assay: Antagonistic activity antagonist DOI induced head shakes against male Sprague-Dawley CD rats following ip administration of the compound; assay type: functional; in short: as §1
[11] = target: D(2) dopamine receptor (Rattus norvegicus) (UniProt P61169); assay: Inhibitory activity against Dopamine receptor D2 of rat limbic tissue at 1 uM; assay type: tissue-based; conditions: Limbic system
[12] = target: T2, 5-hydroxytryptamine receptor 1A (Rattus norvegicus); assay: Inhibitory activity against rat hippocampal tissue 5-hydroxytryptamine 1A receptor at 1 uM concentration; assay type: tissue-based; conditions: Hippocampus
[13] = target: T2, 5-hydroxytryptamine receptor 1A (Rattus norvegicus); assay: Inhibitory activity against rat hippocampal tissue 5-hydroxytryptamine 1A receptor at 0.1 uM concentration; assay type: tissue-based; conditions: Hippocampus

Sequence of D(2) dopamine receptor (Rattus norvegicus) (P61169 whole entry): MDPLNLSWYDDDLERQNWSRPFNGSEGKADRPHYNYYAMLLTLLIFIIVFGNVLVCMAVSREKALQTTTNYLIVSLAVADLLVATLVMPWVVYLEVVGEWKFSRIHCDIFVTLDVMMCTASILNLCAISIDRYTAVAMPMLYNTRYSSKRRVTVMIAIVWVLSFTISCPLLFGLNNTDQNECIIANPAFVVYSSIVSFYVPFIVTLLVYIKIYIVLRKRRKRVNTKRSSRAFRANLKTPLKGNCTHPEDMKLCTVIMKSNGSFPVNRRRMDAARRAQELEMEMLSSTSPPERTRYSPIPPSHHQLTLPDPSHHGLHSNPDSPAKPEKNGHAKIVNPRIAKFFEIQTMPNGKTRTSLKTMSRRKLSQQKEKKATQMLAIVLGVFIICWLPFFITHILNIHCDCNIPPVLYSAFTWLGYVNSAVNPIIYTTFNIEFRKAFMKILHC
Sequence of D(2) dopamine receptor (P61169 whole entry): as above

Structure (SMILES)	Ki [1] [nM]	Ki [3] [nM]	inhibition [4] [%]	also measured
COc1ccccc1N1CCN(CCNC(=O)C23CC4C[C@@H](C[C@H]2C4)C3)CC1.Cl.Cl	0.24	8.2		inhibition [2]: 100%
Cc1cccc(N2CCN(C[C@@H](C)NC(=O)C34C[C@H]5C[C@@H](C3)C[C@@H](C4)C5)CC2)c1C			0	
O=C(NC12C[C@H]3C[C@@H](C1)C[C@@H](C2)C3)OCCN1CCN(c2ncccn2)CC1			34	
C[C@@H](CN1CCN(Cc2ccccc2)CC1)NC(=O)C12C[C@H]3C[C@@H](C1)C[C@@H](C2)C3			0	
O=C(OCCCN1CCN(c2ncccn2)CC1)C12CC3C[C@@H](C[C@H]1C3)C2			12	
Cl.Cl.O=C(NCCN1CCN(c2ncccn2)CC1)C12C[C@H]3C[C@@H](C1)C[C@@H](C2)C3		73		ED50 [5]: 12.9 mg/kg; ED50 [6]: 0.6 mg/kg; Ki [7]: 1 nM; ED50 [8]: 2.2 mg/kg; Ki [9]: 166 nM; ED50 [10]: 1.8 mg/kg
O=C(NCCCN1CCN(c2ncccn2)CC1)NC12CC3CC(CC1C3)C2			69	inhibition [11]: 6%
COc1ccccc1N1CCN(CCCNC(=O)C23CC4C[C@@H](C[C@H]2C4)C3)CC1.Cl.Cl	3.3	43.5		inhibition [2]: 72%
COc1ccccc1N1CCN(CCNC(=O)NC23C[C@H]4C[C@@H](C2)C[C@@H](C3)C4)CC1	9	38		inhibition [2]: 94%
COc1ccccc1N1CCN(CCNC(=O)CC23C[C@H]4C[C@@H](C2)C[C@](C)(C4)C3)CC1	11			inhibition [2]: 70%
Cc1cccc(N2CCN(C[C@H](C)NC(=O)C34C[C@H]5C[C@@H](C3)C[C@@H](C4)C5)CC2)c1C			0	
Cl.Cl.O=C(N[C@H](Cc1ccccc1)CN1CCN(Cc2ccccc2)CC1)C12C[C@H]3C[C@@H](C1)C[C@@H](C2)C3	2.3	722		Ki [9]: 1400 nM
COc1ccccc1N1CCN(CCCNC(=O)C23C[C@H]4C[C@@H](C2)C[C@@H](C3)C4)CC1.Cl.Cl	1	75		ED50 [5]: 9 mg/kg; ED50 [6]: 4.5 mg/kg; ED50 [8]: 5.8 mg/kg; Ki [9]: 200 nM; ED50 [10]: 4.4 mg/kg
COc1ccccc1N1CCN(CCC(=O)NC23C[C@H]4C[C@@H](C2)C[C@@H](C3)C4)CC1.Cl.Cl	9	77		Ki [9]: 93 nM
COc1ccccc1N1CCN(C(=O)NC23C[C@H]4C[C@@H](C2)C[C@@H](C3)C4)CC1				inhibition [12]: 0%
COc1ccccc1N1CCN(CCCNC(=O)CC23C[C@H]4C[C@@H](C2)C[C@](C)(C4)C3)CC1	4.4			inhibition [2]: 79%
C[C@H](CN1CCN(c2ncccn2)CC1)NC(=O)C12C[C@H]3C[C@@H](C1)C[C@@H](C2)C3	1.1	961		Ki [9]: 153 nM
O=C(OCCCN1CCN(c2cncc(Cl)n2)CC1)C12C[C@H]3C[C@@H](C1)C[C@@H](C2)C3				inhibition [13]: 5%

From ChEMBL document CHEMBL1132497, “Synthesis and SAR of adatanserin: novel adamantyl aryl- and heteroarylpiperazines with dual serotonin 5-HT(1A) and 5-HT(2) activity as potential anxiolytic and antidepressant agents” (J Med Chem, 1999)
